{"data": "Experimental data of several laboratories", "CDK14 with cyclin Y": "Cyclin-dependent kinase 14, with cyclin Y (CDK14, Homo sapiens, UniProt O94921)", "CDK14": "Cyclin-dependent kinase 14 (CDK14, Homo sapiens, UniProt O94921)", "note": "Compare with care: the assays were run in different laboratories."}
{"Compound": "COc1cc(Cl)c(C(=O)N[C@@H](CN[C@H]2CC[C@@H](N)CC2)Cc2ccc(C#N)cc2)cc1-c1ccc(CN[C@H](C)c2ccc(C)cc2)o1", "target": "CDK14 with cyclin Y", "assay": "enzyme activity, inhibitor", "setting": "1 µM", "measurement": "remaining activity", "value": "99%"}
{"Compound": "Cc1ccc(C(=O)Nc2ccc(CN3CCN(C)CC3)c(C(F)(F)F)c2)cc1C#Cc1cnc2cccnn12", "target": "CDK14", "assay": "enzyme activity, inhibitor", "setting": "23.5 nM", "measurement": "remaining activity", "value": "68%"}
{"Compound": "CN1CC(Oc2cnc(C#N)cc2-c2ccn3nc(NC(=O)C4CC4)cc3c2)C1", "target": "CDK14 with cyclin Y", "assay": "enzyme activity, inhibitor", "setting": "1 µM", "measurement": "inhibition", "value": "-11%"}
{"Compound": "CC1CCCN1c1nccc(-c2cnn3ncccc23)n1 (stereo not drawn)", "target": "CDK14", "assay": "binding", "setting": "1 µM", "measurement": "remaining binding", "value": "100%"}
{"Compound": "Fc1cccc(-n2cnc3c(NCc4nc5c(F)c(F)ccc5[nH]4)nc(N4CCOCC4)nc32)c1", "target": "CDK14", "assay": "binding, competition with immobilised ligand", "setting": "10 µM", "measurement": "binding vs control", "value": "55%"}
{"Compound": "CCC(=N\\O)/C(C)=C/c1ccc(F)cc1", "target": "CDK14", "assay": "cell-free assay, competition with immobilised ligand", "setting": "1 µM", "measurement": "remaining binding", "value": "91%"}
{"Compound": "Nc1ncnc2occ(-c3ccc(NC(=O)Nc4cc(C(F)(F)F)ccc4F)cc3)c12", "target": "CDK14", "assay": "cell-free assay, inhibitor", "setting": "20 µM", "measurement": "remaining signal", "value": "0.1%"}
{"Compound": "Cc1ccc(C(=O)NCc2ccsc2)cc1C#Cc1cn(C(C)C)c2ncnc(N)c12", "target": "CDK14 with cyclin Y", "assay": "enzyme activity, inhibitor", "setting": "1 µM", "measurement": "activity vs control", "value": "92%"}
{"Compound": "O=C(Nc1cnn(-c2csc(C(=O)NC3COC3)c2)c1)Nc1ccccc1Cl", "target": "CDK14", "assay": "enzyme activity, inhibitor", "setting": "5 µM", "measurement": "remaining activity", "value": "107%"}
{"Compound": "Cn1nc(C(F)(F)F)cc1-c1cnc(N2CCc3cc(S(=O)(=O)Nc4c(F)cc(Cl)cc4F)cc(N4CCCC4=O)c32)nc1", "target": "CDK14", "assay": "cell-free assay, competition with immobilised ligand", "setting": "1 µM", "measurement": "remaining binding", "value": "100%"}
{"Compound": "Cc1sc(C(=O)NC2COC2)cc1-n1cc(NC(=O)Nc2c(F)cccc2Cl)cn1", "target": "CDK14", "assay": "enzyme activity, inhibitor", "setting": "10 µM", "measurement": "remaining activity", "value": "100%"}
{"Compound": "O=[N+]([O-])c1cccc2[nH]c(CNc3nc(N4CCOCC4)nc4c3ncn4-c3ccsc3)nc12", "target": "CDK14", "assay": "binding, competition with immobilised ligand", "setting": "10 µM", "measurement": "binding vs control", "value": "40%"}
